Measured values from ChEMBL document CHEMBL1122232, “Quantitative structure-inotropy relationship applied to substituted grayanotoxins” (J Med Chem, 1983).

Tests used:
[1] = Lethal dose in guinea pig; type: toxicity, organism-based, Cavia porcellus; details: in vivo
Summary of the method: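 Male Hartley guinea pigs of about 350 g. LD50 determined by the up-and-down method.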

Cavia porcellus = species: Cavia porcellus; assay: Positive inotropic effect was determined by measuring force of contraction of papillary muscle in guinea pig at a driving rate of 1.0 Hz; type: functional, Muscle tissue
Summary of the method: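 Isolated guinea pig papillary muscle paced at 1.0 Hz in Krebs-Henseleit solution (Ca2+ 3.2 mM, 30 °C). Compounds added cumulatively to the bath every 20 min. Contraction force recorded on oscillographic paper. pD2 = molar concentration giving 50% of maximum positive inotropic effect, read from concentration-response curves in five to six muscles; mean reported.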

| SMILES | LD50 [1] | pD2 (Cavia porcellus) |
| --- | --- | --- |
| CCCCCC(=O)O[C@@H]1C2CCC3[C@@](C)(O)C4CC(O)C(C)(C)C4(O)C(O)C[C@]31C[C@@]2(C)O (stereo not given in full) | 0.34 mg/kg | 5.75 |
| CCCCC(=O)O[C@@H]1C2CCC3[C@@](C)(O)C4CC(O)C(C)(C)C4(O)C(O)C[C@]31C[C@@]2(C)O (stereo not given in full) | 0.17 mg/kg | 6.41 |
| CC(=O)O[C@@H]1C2CCC3[C@@](C)(O)C4CC(O)C(C)(C)C4(O)C(O)C[C@]31C[C@@]2(C)O (stereo not given in full) | 1.3 mg/kg | 6.31 |
| CCC(=O)O[C@@H]1C2CCC3[C@@](C)(O)C4CC(O)C(C)(C)C4(O)C(O)C[C@]31C[C@@]2(C)O (stereo not given in full) | 0.044 mg/kg | 6.67 |
| CC(C)(C)C(=O)O[C@@H]1C2CCC3[C@@](C)(O)C4CC(O)C(C)(C)C4(O)C(O)C[C@]31C[C@@]2(C)O (stereo not given in full) | 0.36 mg/kg | 5.78 |
| CC1(C)C(O)CC2C1(O)C(O)C[C@]13C[C@@](C)(O)C(CCC1[C@@]2(C)O)[C@H]3OC(=O)CCCl (stereo not given in full) | 0.17 mg/kg | 6.96 |
| CC1(C)[C@@H](O)C[C@@H]2[C@]1(O)[C@H](O)C[C@]13C[C@@](C)(O)[C@H](CCC1[C@@]2(C)O)[C@H]3O[C@H]1O[C@@H](CO)[C@H](O)[C@@H](O)[C@@H]1O (stereo not given in full) | < 6 mg/kg | <4 |
| CC1(C)C(O)CC2C1(O)C(O)C[C@]13C[C@@](C)(O)C(CCC1[C@@]2(C)O)[C@H]3OC(=O)C1CCCCC1 (stereo not given in full) | 0.31 mg/kg | 6.17 |
| CC1(C)C(O)CC2C1(O)C(O)C[C@]13C[C@@](C)(O)C(CCC1[C@@]2(C)O)[C@H]3O (stereo not given in full) | 0.45 mg/kg | 6.15 |
| CCCCCCC(=O)O[C@@H]1C2CCC3[C@@](C)(O)C4CC(O)C(C)(C)C4(O)C(O)C[C@]31C[C@@]2(C)O (stereo not given in full) |  | 5.32 |
| CCCC(=O)O[C@@H]1C2CCC3[C@@](C)(O)C4CC(O)C(C)(C)C4(O)C(O)C[C@]31C[C@@]2(C)O (stereo not given in full) | 0.12 mg/kg | 6.81 |
| CC1(C)C(O)CC2C1(O)C(O)C[C@]13C[C@@](C)(O)C(CCC1[C@@]2(C)O)[C@H]3OC(=O)c1ccccc1 (stereo not given in full) | 1.35 mg/kg | 5.79 |
| CC(O)C(=O)O[C@@H]1C2CCC3[C@@](C)(O)C4CC(O)C(C)(C)C4(O)C(O)C[C@]31C[C@@]2(C)O (stereo not given in full) | 0.08 mg/kg | 6.54 |
